Active and inactive are the calls of the source. The calls are words filed in the database; no cut-off is given here.
Tests used:
[1] = test system: Human immunodeficiency virus 1; assay: Antiviral activity against HIV1 R5 in human PBMC assessed as fractional inhibition of viral replication at 0.125 nM; format: functional
Outline: (§1)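 Fixed-ratio combination in PBMC p24 infectivity assays (RAPA pretreatment, MOI 0.001, p24 ELISA day 4). Each drug tested alone in twofold dilutions, RAPA 0.125–2 nM and T-20 2.5–40 nM, and in a 1/20 RAPA/T-20 molar ratio. Median-effect (Chou) analysis gave Dm, m, r, combination index and dose reduction index.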

[2] = test system: Human immunodeficiency virus 1; assay: Antiviral activity against HIV1 R5 in human PBMC assessed as fractional inhibition of viral replication at 2 nM; format: functional; outline: as §1
[3] = test system: Human immunodeficiency virus 1; assay: Antiviral activity against HIV1 R5 in human PBMC assessed as fractional inhibition of viral replication at 0.250 nM; format: functional; outline: as §1
PBMC [4] = assay: Effect on cell viability of human PBMC pretreated for 14 days by trypan blue staining; conditions: 336 h
[5] = test system: Human immunodeficiency virus 1; assay: Antiviral activity against HIV1 X4 assessed as inhibition of cell-cell fusion between X4-envelope expressing HEK293T cells and CD8 depleted human PBMCs pretreated for 6 days; format: functional, organism-based; conditions: Human immunodeficiency virus 1, X4, HEK-293T
Outline: (§2)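 Target cells were CD8-depleted PBMCs pretreated 6 days with RAPA and labeled with calcein-AM. Effectors were 293T cells transfected with JRFL (R5) or HXB2 (X4) Env plus Rev, loaded with CMTMR on day 2. Cells cocultured 1:3 ± T-20 for 2.5 h at 37°C in HEPES-DMEM pH 7.2 with BSA 1 mg/ml. Double-positive cells scored by microscopy, ≥100 cells, normalized to no-T-20 fusion. EC50 from F = 100/(1 + Ci/EC50).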

[6] = test system: Human immunodeficiency virus 1; assay: Antiviral activity against HIV1 R5 assessed as inhibition of cell-cell fusion between R5-envelope expressing HEK293T cells and CD8 depleted human PBMCs pretreated for 6 days; format: functional, organism-based; conditions: Human immunodeficiency virus 1, R5, HEK-293T; outline: as §2
PBMC [7] = assay: Effect on cell viability of human PBMC at 0.03 to 1 nM after 14 days by trypan blue staining; format: cell-based; conditions: 336 h, 0.001 µM
Outline: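 PBMCs cultured with IL-2 and RAPA for 14 days; viability by trypan blue staining. Means ± SD from seven donors.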

[8] = test system: Human immunodeficiency virus 1; assay: Antiviral activity against HIV1 ADA in human PBMC assessed as reduction of p24 antigen levels after 4 days of infection; format: functional, organism-based
Outline: (§3)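 PBMCs cultured 6 days with IL-2 (100 U/ml) plus RAPA, then exposed 2 h to HIV-1 ADA (R5) or IIIb (X4) at MOI 0.001, washed three times with PBS, and kept in IL-2 medium with drugs. p24 in supernatant by ELISA on day 4 after infection. Means ± SD of independent experiments.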

[9] = test system: Human immunodeficiency virus 1; assay: Antiviral activity against HIV1 R5 in human PBMC assessed as fractional inhibition of viral replication at 1 nM; format: functional; outline: as §1
PBMC [10] = assay: Reduction of CD4 density on human PBMC at 1 nM after 6 days by quantitative fluorescence-activated cell sorting; format: functional; design: scale not given: the % may be the effect or the level left
Outline: (§4)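 PBMCs cultured 6 days with IL-2 and RAPA. Blocked 30 min at room temperature (PBS with 2% human serum, 5% horse serum, 0.1% azide), then stained 30 min with PE antibodies. Surface molecules per cell from FL-2 by Quantibrite-PE bead regression, PE/antibody ratio 1:1. Means ± SD from seven donors; Student's t test versus untreated.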

[11] = test system: Human immunodeficiency virus 1; assay: Antiviral activity against HIV1 ADA in human PBMC assessed as reduction of p24 antigen levels; format: functional, organism-based; conditions: Human immunodeficiency virus 1, ADA; outline: as §3
[12] = test system: Human immunodeficiency virus 1; assay: Antiviral activity against HIV1 R5 in human PBMC assessed as fractional inhibition of viral replication at 0.5 nM; format: functional; outline: as §1
PBMC [13] = assay: Reduction of CCR5 density on human sPBMC at 0.1 to 1 nM after 6 days by quantitative fluorescence-activated cell sorting; format: functional, cell-based; outline: as §4
[14] = test system: Human immunodeficiency virus 1; assay: Antiviral activity against HIV1 R5 in human PBMC assessed as fractional inhibition of viral replication; format: functional, organism-based; conditions: Human immunodeficiency virus 1, R5; outline: as §1
PBMC [15] = assay: Reduction of CXCR4 density on human PBMC at 0.1 to 1 nM after 6 days by quantitative fluorescence-activated cell sorting; format: functional, cell-based; outline: as §4
[16] = test system: Human immunodeficiency virus 1; assay: Antiviral activity against HIV1 X4 in human PBMC assessed as reduction of p24 antigen levels; format: functional, organism-based; conditions: Human immunodeficiency virus 1, X4; outline: as §3
[17] = test system: Human immunodeficiency virus 1; assay: Antiviral activity against HIV1 R5 in human PBMC assessed as fractional inhibition of viral replication at 5 nM; format: functional; outline: as §1
[18] = test system: Human immunodeficiency virus 1; assay: Antiviral activity against HIV1 R5 in human PBMC assessed as fractional inhibition of viral replication at 10 nM; format: functional; outline: as §1
[19] = test system: Human immunodeficiency virus 1; assay: Antiviral activity against HIV1 R5 in human PBMC assessed as fractional inhibition of viral replication at 40 nM; format: functional; outline: as §1
[20] = test system: Human immunodeficiency virus 1; assay: Antiviral activity against HIV1 R5 in human PBMC assessed as fractional inhibition of viral replication at 20 nM; format: functional; outline: as §1
[21] = test system: Human immunodeficiency virus 1; assay: Antiviral activity against HIV1 R5 in human PBMC assessed as fractional inhibition of viral replication at 2.5 nM; format: functional; outline: as §1

## CO[C@H]1C[C@@H]2CC[C@@H](C)[C@@](O)(O2)C(=O)C(=O)N2CCCC[C@H]2C(=O)O[C@H]([C@H](C)C[C@@H]2CC[C@@H](O)[C@H](OC)C2)CC(=O)[C@H](C)/C=C(\C)[C@@H](O)[C@@H](OC)C(=O)[C@H](C)C[C@H](C)/C=C/C=C/C=C/1C [SIROLIMUS]
[1]
  Activity: 0.34
[2]
  Activity: 0.92
[3]
  Activity: 0.66
PBMC [4]
  Activity: Non-toxic
[5]
  EC50: 1.3 nM
[6]
  EC50: 0.1 nM
PBMC [7]
  Activity: Non-toxic
[8]
  Activity: Active
[9]
  Activity: 0.85
PBMC [10]
  Activity: 15%
[11]
  EC50: 0.15 nM
[12]
  Activity: 0.78
PBMC [13]
  Activity: Active
[14]
  EC50: 0.18 nM
PBMC [15]
  Activity: inactive

## enfuvirtide
[16]
  EC50: 2.5 nM
[17]
  Activity: 0.24
[18]
  Activity: 0.5
[19]
  Activity: 0.73
[20]
  Activity: 0.57
[11]
  EC50: 10 nM
[21]
  Activity: 0.23
[14]
  EC50: 12.9 nM

Source: ChEMBL document CHEMBL1157364, “Rapamycin reduces CCR5 density levels on CD4 T cells, and this effect results in potentiation of enfuvirtide (T-20) against R5 strains of human immunodeficiency virus type 1 in vitro” (Antimicrob Agents Chemother, 2007)
